Test results: PubChem BioAssay
The source made the active and inactive calls.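 The calls were made as follows, unless noted: active = viability at or below 10% of carrier control in both of two separate runs; inconclusive = viability at or below 10% in only one of the two runs; inactive = the rest.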

Experiment: SK-BR-3 cell growth inhibitors, pilot screen, 24 h, human (AID 572);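 also: compound exposure lasted between 18 and 24 h rather than exactly 24 h; 100% = carrier-treated control wells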
Details: SK-BR-3 viability, CellTiter-Glo luminescence, at 10 µM, stronger effect = lower value
With `O=C1C2ON(c3ccc(Cl)cc3)C(c3ccco3)C2C(=O)N1c1ccccc1` (stereo not given) the viability was 116% (inactive). With `CCOC(=O)N1CCN(C(=O)c2ccc3c(=O)n(Cc4ccc(OC)cc4)c(=S)[nH]c3c2)CC1` the viability was 99% (inactive). For `O=C(O)/C=C/c1ccc(O)c(O)c1`, the viability was 94% (inactive). With `COC(=O)Nc1sc2c(c1C(N)=O)CCCCCC2` the viability was 89% (inactive). In the case of `CC1(C)NC(=O)N(CC(O)CN2CCCC2)C1=O` (stereo not given), the viability is reported as 96% (inactive). For `Cc1cc(=O)n2nc(N3CCCC(C(=O)N4CCc5ccccc54)C3)sc2n1` (stereo not given), the viability was 82% (inactive). With `CCN(CC)S(=O)(=O)c1cccc(-c2nnc(SCCOc3ccccc3C)o2)c1` the viability was 75% (inactive). In the case of `CCOC(=O)CSC1=C(C#N)C(c2ccc3c(c2)OCO3)CC(=O)N1` (stereo not given), the viability is reported as 90% (inactive). With `N#CC1=C(N)OC2=C(CCC/C2=C/c2ccoc2)C1c1ccoc1` (stereo not given) the viability was 87% (inactive). In the case of `O=C(NCc1ccc2c(c1)OCO2)C1CCC(CNS(=O)(=O)c2ccccc2)CC1` (stereo not given), the viability is reported as 92% (inactive). With `COC(=O)CCN(C(=O)c1ccc2c(c1)OCO2)c1ccccn1` the viability was 96% (inactive). For `CC1CCCc2sc3nc(NCc4ccco4)n4ncnc4c3c21` (stereo not given), the viability was 104% (inactive). In the case of `CCC(=O)OC1(C#CCOc2ccc(OC)cc2)CCN(C)CC1`, the viability is reported as 94% (inactive). In the case of `O=C(CCCCn1c(=O)c2ccccc2n(Cc2ccc(Cl)cc2)c1=O)NCc1ccco1`, the viability is reported as 100% (inactive). In the case of `CC1CNCCN1S(=O)(=O)c1cccc2cnccc12` (stereo not given), the viability is reported as 100% (inactive). With `CN(Cc1ccccc1)C(=O)c1cc(-c2ccc(Br)cc2)on1` the viability was 80% (inactive). With `CCOc1ccc2nc(SCC(=O)Nc3ncccn3)[nH]c2c1` the viability was 92% (inactive). In the case of `CCCC(=O)Nc1nnc(CC(=O)N2CCCC2)s1`, the viability is reported as 90% (inactive). With `Cc1csc(SCCn2c(N3CCCC3)nc3c2c(=O)[nH]c(=O)n3C)n1` the viability was 94% (inactive). In the case of `Cc1ccccc1NC(=O)CN1CCC(NC(=O)Nc2ccccc2)CC1`, the viability is reported as 108% (inactive). For `COc1cc2c(=O)nc3n(c2cc1OC)C(c1ccccc1)N=C(N)N3` (stereo not given), the viability was 69% (inactive). For `CCOC(=O)c1[nH]c2cc(OC)c(OC)cc2c1NC(=O)C(C)N1CCN(Cc2ccccc2)CC1` (stereo not given), the viability was 73% (inactive). For `O=C(Nc1ncnc2sc3c(c12)CCC3)c1ccco1`, the viability was 81% (inactive). For `CC(C)(C#N)Nn1cnnc1`, the viability was 135% (inactive). For `CCC1CCCCN1CCCNC(=O)c1ccc(CS(=O)(=O)Cc2ccccc2F)o1` (stereo not given), the viability was 106% (inactive). With `COc1cccc(OCc2nnc(SCC(=O)OCc3ccccc3)o2)c1` the viability was 101% (inactive). With `CC(=O)[C@H]1[C@H](C#N)C[C@H]2[C@@H]3CC=C4C[C@@H](O)CC[C@]4(C)[C@H]3CC[C@@]21C` the viability was 136% (inactive). In the case of `Cc1ccc(CNc2cc(-c3nn4c(C)nnc4s3)ccc2C)s1`, the viability is reported as 88% (inactive). For `Cn1c(=O)c2c(nc(Br)n2CCSc2nnnn2-c2ccccc2)n(C)c1=O`, the viability was 76% (inactive). With `COc1ccc(NS(=O)(=O)c2ccc(N)cc2)nn1` the viability was 91% (inactive). With `CC(=O)NCCC(=O)Nc1ccc(C)c(F)c1` the viability was 110% (inactive). For `Clc1ccccc1CN1CCc2sccc2C1`, the viability was 95% (inactive). With `Cn1c(=O)[nH]c(=O)c2c1nc(Br)n2Cc1ccccc1F` the viability was 116% (inactive). For `Cc1cc(NC(=O)CSc2nc(C3CC3)nc3sc4c(c23)CCC(C)C4)no1` (stereo not given), the viability was 90% (inactive). In the case of `Cc1csc(NC(=O)c2cccs2)n1`, the viability is reported as 119% (inactive). In the case of `O=C(NC1CCCC1)C(NS(=O)(=O)c1cccc2nsnc12)c1ccccc1` (stereo not given), the viability is reported as 116% (inactive). In the case of `O=C(CSc1nnc(Cc2ccccc2)n1-c1cccc(Cl)c1)N1CCOCC1`, the viability is reported as 106% (inactive). In the case of `Cc1ccc(-n2c(C)cc3c2CCCC3=O)cc1`, the viability is reported as 113% (inactive). With `COc1ccc(-n2c(SCC(N)=O)nc3sc4c(c3c2=O)CCN(C)C4)cc1` the viability was 126% (inactive). In the case of `CCOC(=O)C1CCN(C(=O)Nc2ccc3nc(C)c(C)nc3c2)CC1`, the viability is reported as 101% (inactive).

Experiment: HUVEC growth inhibition – cell-based, human, primary screen (AID 575;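 active = viability at or below 30% in both replicate assays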;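 also: 100% = median of untreated cell wells with 0.1% DMSO on each plate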)
Details: HUVEC proliferation, CellTiter-Glo luminescence, 72 h; at 10 µM; stronger effect = lower value
How it was run: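 Test system: primary human umbilical vein endothelial cells. Quantity: 1250 cells/well. Compound: single 10 µM dose, 0.1% DMSO, from 5x medium stock. Timing: 72 h treatment at 37 °C. Detection: ATP-based CellTiter-Glo luminescent read. Benchmarks: vehicle and MePR control wells. Format: 384-well plates coated with collagen.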
In the case of `O=C1C2ON(c3ccc(Cl)cc3)C(c3ccco3)C2C(=O)N1c1ccccc1` (stereo not given), the viability is reported as 81.4% (inactive). For `CCOC(=O)N1CCN(C(=O)c2ccc3c(=O)n(Cc4ccc(OC)cc4)c(=S)[nH]c3c2)CC1`, the viability was 64.6% (inactive). For `O=C(O)/C=C/c1ccc(O)c(O)c1`, the viability was 69% (inactive). For `COC(=O)Nc1sc2c(c1C(N)=O)CCCCCC2`, the viability was 105% (inactive). With `CC1(C)NC(=O)N(CC(O)CN2CCCC2)C1=O` (stereo not given) the viability was 103% (inactive). With `Cc1cc(=O)n2nc(N3CCCC(C(=O)N4CCc5ccccc54)C3)sc2n1` (stereo not given) the viability was 87.1% (inactive). For `CCN(CC)S(=O)(=O)c1cccc(-c2nnc(SCCOc3ccccc3C)o2)c1`, the viability was 89% (inactive). For `CCOC(=O)CSC1=C(C#N)C(c2ccc3c(c2)OCO3)CC(=O)N1` (stereo not given), the viability was 73.1% (inactive). In the case of `N#CC1=C(N)OC2=C(CCC/C2=C/c2ccoc2)C1c1ccoc1` (stereo not given), the viability is reported as 99.1% (inactive). With `O=C(NCc1ccc2c(c1)OCO2)C1CCC(CNS(=O)(=O)c2ccccc2)CC1` (stereo not given) the viability was 78.9% (inactive). With `COC(=O)CCN(C(=O)c1ccc2c(c1)OCO2)c1ccccn1` the viability was 93.6% (inactive). For `CC1CCCc2sc3nc(NCc4ccco4)n4ncnc4c3c21` (stereo not given), the viability was 79.2% (inactive). In the case of `CCC(=O)OC1(C#CCOc2ccc(OC)cc2)CCN(C)CC1`, the viability is reported as 105% (inactive). For `O=C(CCCCn1c(=O)c2ccccc2n(Cc2ccc(Cl)cc2)c1=O)NCc1ccco1`, the viability was 38.6% (inactive). In the case of `CC1CNCCN1S(=O)(=O)c1cccc2cnccc12` (stereo not given), the viability is reported as 84.4% (inactive). With `CN(Cc1ccccc1)C(=O)c1cc(-c2ccc(Br)cc2)on1` the viability was 94.2% (inactive). With `CCOc1ccc2nc(SCC(=O)Nc3ncccn3)[nH]c2c1` the viability was 97.4% (inactive). With `CCCC(=O)Nc1nnc(CC(=O)N2CCCC2)s1` the viability was 113% (inactive). For `Cc1csc(SCCn2c(N3CCCC3)nc3c2c(=O)[nH]c(=O)n3C)n1`, the viability was 105% (inactive). With `Cc1ccccc1NC(=O)CN1CCC(NC(=O)Nc2ccccc2)CC1` the viability was 104% (inactive). For `COc1cc2c(=O)nc3n(c2cc1OC)C(c1ccccc1)N=C(N)N3` (stereo not given), the viability was 109% (inactive). In the case of `CCOC(=O)c1[nH]c2cc(OC)c(OC)cc2c1NC(=O)C(C)N1CCN(Cc2ccccc2)CC1` (stereo not given), the viability is reported as 51.3% (inactive). In the case of `O=C(Nc1ncnc2sc3c(c12)CCC3)c1ccco1`, the viability is reported as 94% (inactive). With `CC(C)(C#N)Nn1cnnc1` the viability was 104% (inactive). In the case of `CCC1CCCCN1CCCNC(=O)c1ccc(CS(=O)(=O)Cc2ccccc2F)o1` (stereo not given), the viability is reported as 114% (inactive). For `COc1cccc(OCc2nnc(SCC(=O)OCc3ccccc3)o2)c1`, the viability was 108% (inactive). For `CC(=O)[C@H]1[C@H](C#N)C[C@H]2[C@@H]3CC=C4C[C@@H](O)CC[C@]4(C)[C@H]3CC[C@@]21C`, the viability was 103% (inactive). In the case of `Cc1ccc(CNc2cc(-c3nn4c(C)nnc4s3)ccc2C)s1`, the viability is reported as 45.1% (inactive). With `Cn1c(=O)c2c(nc(Br)n2CCSc2nnnn2-c2ccccc2)n(C)c1=O` the viability was 105% (inactive). With `COc1ccc(NS(=O)(=O)c2ccc(N)cc2)nn1` the viability was 100% (inactive). In the case of `CC(=O)NCCC(=O)Nc1ccc(C)c(F)c1`, the viability is reported as 110% (inactive). With `Clc1ccccc1CN1CCc2sccc2C1` the viability was 78.2% (inactive). With `Cn1c(=O)[nH]c(=O)c2c1nc(Br)n2Cc1ccccc1F` the viability was 78% (inactive). In the case of `Cc1cc(NC(=O)CSc2nc(C3CC3)nc3sc4c(c23)CCC(C)C4)no1` (stereo not given), the viability is reported as 108% (inactive). With `Cc1csc(NC(=O)c2cccs2)n1` the viability was 93.9% (inactive). For `O=C(NC1CCCC1)C(NS(=O)(=O)c1cccc2nsnc12)c1ccccc1` (stereo not given), the viability was 103% (inactive). For `O=C(CSc1nnc(Cc2ccccc2)n1-c1cccc(Cl)c1)N1CCOCC1`, the viability was 94.2% (inactive). For `Cc1ccc(-n2c(C)cc3c2CCCC3=O)cc1`, the viability was 112% (inactive). In the case of `COc1ccc(-n2c(SCC(N)=O)nc3sc4c(c3c2=O)CCN(C)C4)cc1`, the viability is reported as 93.5% (inactive). In the case of `CCOC(=O)C1CCN(C(=O)Nc2ccc3nc(C)c(C)nc3c2)CC1`, the viability is reported as 109% (inactive).
